Source: ChEMBL document CHEMBL2417424, “Synthesis, structure, and antibiotic activity of aryl-substituted LpxC inhibitors” (J Med Chem, 2013)
Values after ≈ are worked out from the molar mass of the structure shown.

What was measured:
Escherichia coli [1] = experiment: Antimicrobial activity against Escherichia coli W3110PA after 22 hrs by MTT assay; type: functional
In short: (§1)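 Broth microdilution (modified NCCLS) in 96-well plates, LB medium with 5% DMSO; 2-fold compound series spanning 0.0005–1, 0.0025–5 or 0.024–50 µg/mL. Cells grown to OD600 0.6, diluted 100-fold, added to wells; 22 h at 37 °C, then MTT (1 mg/mL) 3 h at 37 °C. MIC = lowest concentration with no visible colour change; triplicate.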

Pseudomonas aeruginosa = experiment: Antimicrobial activity against Pseudomonas aeruginosa PAO1 after 22 hrs by MTT assay; type: functional; conditions: PAO1, 22 h; in short: as §1
Escherichia coli [2] = experiment: Antimicrobial activity against wild type Escherichia coli W3110 after 22 hrs by MTT assay; type: functional; conditions: W3110, 22 h; in short: as §1
Escherichia coli [3] = experiment: Ratio of MIC for wild type Escherichia coli W3110 to MIC for Escherichia coli CMR300; type: functional
Escherichia coli [4] = experiment: Antimicrobial activity against Escherichia coli CMR300 after 22 hrs by MTT assay; type: functional; conditions: CMR300, 22 h; in short: as §1
Salmonella typhimurium = experiment: Antimicrobial activity against Salmonella enterica typhimurium LT2 after 22 hrs by MTT assay; type: functional, Salmonella enterica subsp. enterica serovar Typhimurium; conditions: LT2, 22 h; in short: as §1
Francisella novicida [5] = experiment: Antimicrobial activity against Francisella novicida U 112 after 22 hrs by MTT assay; type: functional, Francisella tularensis subsp. novicida; conditions: Francisella tularensis, U 112, 22 h
In short: (§2)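 Broth microdilution in triplicate (modified NCCLS) in LB with 5% DMSO, using 2-fold compound series over 0.0005–1, 0.0025–5 or 0.024–50 µg/mL. Cells grown to OD600 0.6 were diluted 100-fold into the wells and incubated 22 h at 37 °C. A 1 mg/mL MTT solution was added for 3 h more at 37 °C. MIC = lowest concentration with no visible yellow-to-black colour change.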

Vibrio cholerae = experiment: Antimicrobial activity against Vibrio cholerae P4 after 22 hrs by MTT assay; type: functional; conditions: P4, 22 h; in short: as §2
Klebsiella pneumoniae = experiment: Antimicrobial activity against Klebsiella pneumoniae 43816 after 22 hrs by MTT assay; type: functional; conditions: Klebsiella pneumoniae, 43816, 22 h; in short: as §1
[6] = Ratio of MIC for Pseudomonas aeruginosa PAO1 to MIC for Escherichia coli W3110PA; type: functional
Francisella novicida [7] = experiment: Ratio of LPC-011 MIC to compound MIC for Francisella novicida U 112 after 22 hrs by MTT assay; type: functional, Francisella tularensis subsp. novicida
[8] = target: T1, UDP-3-O-acyl-N-acetylglucosamine deacetylase (Escherichia coli K-12, UniProt P0A725); experiment: Inhibition of Escherichia coli LpxC enzyme using UDP-3-O-[(R)-3-hydroxymyristoyl]-N-acetyl glucosamine and [gamma-32P] UDP-3-O-[(R)-3-hydroxymyristoyl]-N-acetylglucosamine as substrate after 1 to 4 hrs
T1 sequence (P0A725 whole entry): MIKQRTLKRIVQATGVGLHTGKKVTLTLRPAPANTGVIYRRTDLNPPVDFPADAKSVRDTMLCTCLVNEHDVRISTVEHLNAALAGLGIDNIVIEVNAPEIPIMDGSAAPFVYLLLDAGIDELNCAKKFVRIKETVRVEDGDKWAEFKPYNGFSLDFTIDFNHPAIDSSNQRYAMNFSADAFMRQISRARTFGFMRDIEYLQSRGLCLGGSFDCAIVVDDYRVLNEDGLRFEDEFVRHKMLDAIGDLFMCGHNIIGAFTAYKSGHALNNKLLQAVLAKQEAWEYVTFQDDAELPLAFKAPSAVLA

[9] = target: T2, UDP-3-O-acyl-N-acetylglucosamine deacetylase (Escherichia coli K-12) (UniProt P0A725); experiment: Ratio of LPC-011 Ki to compound Ki for Escherichia coli LpxC enzyme
T2 sequence (whole entry): T1 sequence (P0A725 whole entry)

SMILES: Nc1ccc(C#CC#Cc2ccc(C(=O)N[C@H](C(=O)NO)[C@@H](O)c3ccc(O)cc3)cc2)cc1
- MIC (Escherichia coli [1]): 0.9 µg/mL (≈ 1.98 µM)
- MIC (Pseudomonas aeruginosa): 1 µg/mL (≈ 2.2 µM)
- MIC (Escherichia coli [2]): 0.13 µg/mL (≈ 0.285 µM)
- Ratio (Escherichia coli [3]): 43
- MIC (Escherichia coli [4]): 0.003 µg/mL (≈ 0.00659 µM)

SMILES: C[C@@H](O)[C@H](NC(=O)c1ccc(C#CC#Cc2ccc(N)cc2)cc1)C(=O)NO
- MIC (Escherichia coli [1]): 0.32 µg/mL (≈ 0.848 µM)
- MIC (Pseudomonas aeruginosa): 0.32 µg/mL (≈ 0.848 µM)
- MIC (Salmonella typhimurium): 0.024 µg/mL (≈ 0.0636 µM)
- MIC (Francisella novicida [5]): 2.5 µg/mL (≈ 6.62 µM)
- MIC (Escherichia coli [2]): 0.03 µg/mL (≈ 0.0795 µM)
- MIC (Vibrio cholerae): 0.01 µg/mL (≈ 0.0265 µM)
- MIC (Klebsiella pneumoniae): 0.13 µg/mL (≈ 0.344 µM)
- Ratio (Escherichia coli [3]): 30
- MIC (Escherichia coli [4]): 0.001 µg/mL (≈ 0.00265 µM)

SMILES: Nc1ccc(C#CC#Cc2ccc(C(=O)N[C@@H](Cc3ccc(O)cc3)C(=O)NO)cc2)cc1
- MIC (Escherichia coli [1]): 4.7 µg/mL (≈ 10.7 µM)
- MIC (Pseudomonas aeruginosa): 12.5 µg/mL (≈ 28.4 µM)
- Ratio [6]: 3
- MIC (Escherichia coli [2]): 0.8 µg/mL (≈ 1.82 µM)
- Ratio (Escherichia coli [3]): 80
- MIC (Escherichia coli [4]): 0.01 µg/mL (≈ 0.0228 µM)

SMILES: C[C@](O)(c1c[nH]nn1)[C@H](NC(=O)c1ccc(C#CC#Cc2ccc(N)cc2)cc1)C(=O)NO
- Ratio (Francisella novicida [7]): 2
- Ki [8]: 0.024 nM
- MIC (Escherichia coli [1]): 0.5 µg/mL (≈ 1.12 µM)
- MIC (Pseudomonas aeruginosa): 0.5 µg/mL (≈ 1.12 µM)
- Ratio Ki [9]: 1.6
- MIC (Salmonella typhimurium): 0.1 µg/mL (≈ 0.225 µM)
- MIC (Francisella novicida [5]): 1 µg/mL (≈ 2.25 µM)
- MIC (Escherichia coli [2]): 0.06 µg/mL (≈ 0.135 µM)
- MIC (Vibrio cholerae): 0.03 µg/mL (≈ 0.0675 µM)
- MIC (Klebsiella pneumoniae): 0.25 µg/mL (≈ 0.562 µM)
- MIC (Escherichia coli [4]): 0.004 µg/mL (≈ 0.009 µM)

SMILES: Nc1ccc(C#CC#Cc2ccc(C(=O)N[C@@H](Cc3c[nH]c4ccccc34)C(=O)NO)cc2)cc1
- MIC (Escherichia coli [1]): > 50 µg/mL
- MIC (Pseudomonas aeruginosa): > 50 µg/mL
- MIC (Escherichia coli [2]): 12.5 µg/mL (≈ 27 µM)
- Ratio (Escherichia coli [3]): 208
- MIC (Escherichia coli [4]): 0.06 µg/mL (≈ 0.13 µM)

SMILES: Nc1ccc(C#CC#Cc2ccc(C(=O)N[C@@H](Cc3c[nH]cn3)C(=O)NO)cc2)cc1
- MIC (Escherichia coli [1]): 6.3 µg/mL (≈ 15.2 µM)
- MIC (Pseudomonas aeruginosa): 6.3 µg/mL (≈ 15.2 µM)
- MIC (Escherichia coli [2]): 0.4 µg/mL (≈ 0.967 µM)
- Ratio (Escherichia coli [3]): 20
- MIC (Escherichia coli [4]): 0.02 µg/mL (≈ 0.0484 µM)

SMILES: Nc1ccc(C#CC#Cc2ccc(C(=O)N[C@@H](Cc3ccccc3)C(=O)NO)cc2)cc1
- MIC (Escherichia coli [1]): > 50 µg/mL
- MIC (Pseudomonas aeruginosa): > 50 µg/mL
- MIC (Escherichia coli [2]): 6.3 µg/mL (≈ 14.9 µM)
- Ratio (Escherichia coli [3]): 450
- MIC (Escherichia coli [4]): 0.014 µg/mL (≈ 0.0331 µM)

SMILES: C[C@@H](O)[C@H](NC(=O)c1ccc(C#Cc2ccc(CN3CCOCC3)cc2)cc1)C(=O)NO
- MIC (Escherichia coli [1]): 1.3 µg/mL (≈ 2.97 µM)
- MIC (Pseudomonas aeruginosa): 1.6 µg/mL (≈ 3.66 µM)
- MIC (Salmonella typhimurium): 0.16 µg/mL (≈ 0.366 µM)
- MIC (Francisella novicida [5]): 3.1 µg/mL (≈ 7.09 µM)
- MIC (Escherichia coli [2]): 0.2 µg/mL (≈ 0.457 µM)
- MIC (Vibrio cholerae): 0.16 µg/mL (≈ 0.366 µM)
- MIC (Klebsiella pneumoniae): 0.64 µg/mL (≈ 1.46 µM)
- MIC (Escherichia coli [4]): 0.01 µg/mL (≈ 0.0229 µM)

SMILES: C[C@@](O)(c1ccc(O)cc1)[C@H](NC(=O)c1ccc(C#CC#Cc2ccc(N)cc2)cc1)C(=O)NO
- MIC (Escherichia coli [1]): 3.2 µg/mL (≈ 6.82 µM)
- MIC (Pseudomonas aeruginosa): 5 µg/mL (≈ 10.6 µM)
- MIC (Escherichia coli [2]): 0.5 µg/mL (≈ 1.06 µM)
- Ratio (Escherichia coli [3]): 62
- MIC (Escherichia coli [4]): 0.008 µg/mL (≈ 0.017 µM)

SMILES: Nc1ccc(C#CC#Cc2ccc(C(=O)N[C@H](C(=O)NO)[C@H](O)c3ccc(O)cc3)cc2)cc1
- MIC (Escherichia coli [1]): > 50 µg/mL
- MIC (Pseudomonas aeruginosa): > 50 µg/mL
- MIC (Escherichia coli [2]): 50 µg/mL (≈ 110 µM)
- Ratio (Escherichia coli [3]): 333
- MIC (Escherichia coli [4]): 0.15 µg/mL (≈ 0.329 µM)

SMILES: C[C@](O)(c1ccc(O)cc1)[C@H](NC(=O)c1ccc(C#CC#Cc2ccc(N)cc2)cc1)C(=O)NO
- Ratio (Francisella novicida [7]): 2
- Ki [8]: 0.024 nM
- MIC (Escherichia coli [1]): 0.5 µg/mL (≈ 1.06 µM)
- MIC (Pseudomonas aeruginosa): 0.7 µg/mL (≈ 1.49 µM)
- Ratio Ki [9]: 1.6
- MIC (Salmonella typhimurium): 0.05 µg/mL (≈ 0.106 µM)
- MIC (Francisella novicida [5]): 0.63 µg/mL (≈ 1.34 µM)
- MIC (Escherichia coli [2]): 0.03 µg/mL (≈ 0.0639 µM)
- MIC (Vibrio cholerae): 0.016 µg/mL (≈ 0.0341 µM)
- MIC (Klebsiella pneumoniae): 0.16 µg/mL (≈ 0.341 µM)
- Ratio (Escherichia coli [3]): 300
- MIC (Escherichia coli [4]): 0.0001 µg/mL (≈ 0.000213 µM)
